Assay results: ChEMBL document CHEMBL1149274, “Stereochemical analysis of (hydroxyethyl)urea peptidomimetic inhibitors of gamma-secretase” (J Med Chem, 2004)

Legend:
Gamma-secretase [1] = assay: Inhibition of gamma secretase isolated from HeLa cells by ELISA; assay type: cell-free, Homo sapiens
In short: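 HeLa membranes were washed in 0.1 M Na2CO3, pH 11.3, then solubilized in 1% CHAPSO. The preparation (0.2 mg protein/mL) was incubated with compound or DMSO and the C100Flag substrate at 37 °C for 0 or 4 h. Reactions were stopped with 0.5% SDS and boiling for 5 min. Aβ x-40 and x-42 products were measured by sandwich ELISA (capture 2G3/21F12, biotinylated 266 reporter).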

Gamma-secretase [2] = assay: Inhibition of gamma secretase in CHO cells expressing human APP by ELISA; assay type: cell-based
In short: (§1)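 CHO 7w cells stably expressing the 751-residue APP splice variant, grown to confluence in DMEM with 200 μg/mL G418. Compounds were added from DMSO stocks to a final 1% DMSO; vehicle-only wells served as controls. After 4 or 24 h, the medium was spun at 3000g for 5 min. Aβ40 and Aβ42 were measured by sandwich ELISA (capture 2G3/21F12, biotinylated 3D6 reporter, TMB read at 455 nm). Mean ± SD of three experiments.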

Gamma-secretase [3] = assay: Inhibition of gamma secretase in CHO cells expressing human APP after 4 hrs by ELISA; assay type: cell-based; in short: as §1
Gamma-secretase [4] = assay: Inhibition of gamma secretase in CHO cells expressing human APP after 24 hrs by ELISA; assay type: cell-based; in short: as §1

Row | SMILES | IC50 (Gamma-secretase [1]) | IC50 (Gamma-secretase [2]) | IC50 (Gamma-secretase [3]) | IC50 (Gamma-secretase [4])
1 | COC(=O)[C@H](NC(=O)[C@@H](C)NC(=O)N(Cc1ccccc1)C[C@@H](O)[C@@H](Cc1ccccc1)NC(=O)OC(C)(C)C)C(C)C | 3 µM | 10 µM |  | 
2 | COC(=O)[C@@H](CC(C)C)NC(=O)[C@@H](CC(C)C)NC(=O)N(Cc1ccccc1)C[C@@H](O)[C@@H](Cc1ccccc1)NC(=O)OC(C)(C)C | 0.2 µM | 3 µM | 3 µM | 9 µM
3 | COC(=O)[C@@H](CC(C)C)NC(=O)[C@@H](CC(C)C)NC(=O)N(Cc1ccccc1)C[C@H](O)[C@@H](Cc1ccccc1)NC(=O)OC(C)(C)C | 2 µM | 8 µM |  | 
4 | COC(=O)[C@H](NC(=O)[C@@H](CC(C)C)NC(=O)N(Cc1ccccc1)C[C@H](O)[C@@H](Cc1ccccc1)NC(=O)OC(C)(C)C)C(C)C | 3 µM | 10 µM |  | 
5 | COC(=O)[C@H](CC(C)C)NC(=O)[C@H](CC(C)C)NC(=O)N(Cc1ccccc1)C[C@@H](O)[C@H](Cc1ccccc1)NC(=O)OC(C)(C)C | 0.03 µM | 0.6 µM | 0.6 µM | 9.4 µM
6 | COC(=O)[C@@H](CC(C)C)NC(=O)N(Cc1ccccc1)C[C@@H](O)[C@@H](Cc1ccccc1)NC(=O)OC(C)(C)C | 6 µM | 15 µM |  | 
7 | COC(=O)[C@H](NC(=O)[C@H](NC(=O)N(Cc1ccccc1)C[C@@H](O)[C@@H](Cc1ccccc1)NC(=O)OC(C)(C)C)C(C)C)C(C)C | 2 µM | 12 µM |  | 
8 | COC(=O)[C@@H](NC(=O)[C@H](CC(C)C)NC(=O)N(Cc1ccccc1)C[C@@H](O)[C@@H](Cc1ccccc1)NC(=O)OC(C)(C)C)C(C)C | 0.01 µM | 0.4 µM |  | 
9 | CC(C)C[C@H](NC(=O)[C@@H](CC(C)C)NC(=O)N(Cc1ccccc1)C[C@@H](O)[C@@H](Cc1ccccc1)NC(=O)OC(C)(C)C)C(=O)OC(C)(C)C |  |  | 0.6 µM | 7 µM
10 | COC(=O)[C@H](NC(=O)[C@H](CC(C)C)NC(=O)N(Cc1ccccc1)C[C@@H](O)[C@@H](Cc1ccccc1)NC(=O)OC(C)(C)C)C(C)C | 0.08 µM | 0.8 µM |  | 
11 | COC(=O)[C@H](NC(=O)[C@H](CC(C)C)NC(=O)N(Cc1ccccc1)C[C@@H](O)[C@H](Cc1ccccc1)NC(=O)OC(C)(C)C)C(C)C | 0.6 µM | 1 µM |  | 
12 | COC(=O)[C@@H](NC(=O)[C@@H](CC(C)C)NC(=O)N(Cc1ccccc1)C[C@@H](O)[C@H](Cc1ccccc1)NC(=O)OC(C)(C)C)C(C)C | 0.06 µM | 0.8 µM |  | 
13 | COC(=O)[C@@H](C)NC(=O)[C@@H](CC(C)C)NC(=O)N(Cc1ccccc1)C[C@@H](O)[C@@H](Cc1ccccc1)NC(=O)OC(C)(C)C | 2 µM | 7 µM |  | 
14 | COC(=O)[C@H](NC(=O)[C@@H](Cc1ccccc1)NC(=O)N(Cc1ccccc1)C[C@@H](O)[C@@H](Cc1ccccc1)NC(=O)OC(C)(C)C)C(C)C | 9 µM | 24 µM |  | 
15 | COC(=O)[C@H](NC(=O)[C@@H](CC(C)C)NC(=O)N(Cc1ccccc1)C[C@@H](O)[C@@H](Cc1ccccc1)NC(=O)OC(C)(C)C)C(C)C | 0.1 µM | 2 µM | 2 µM | 17 µM
16 | COC(=O)[C@H](NC(=O)[C@@H](CC(C)C)NC(=O)N(Cc1ccccc1)C[C@@H](O)[C@@H](Cc1ccccc1)NC(=O)[C@@H](C)NC(=O)OC(C)(C)C)C(C)C | 12 µM | 30 µM |  | 
17 | COC(=O)[C@@H](NC(=O)[C@H](CC(C)C)NC(=O)N(Cc1ccccc1)C[C@@H](O)[C@H](Cc1ccccc1)NC(=O)OC(C)(C)C)C(C)C | 0.01 µM | 0.4 µM | 0.4 µM | 18 µM
18 | COC(=O)[C@H](NC(=O)[C@@H](CC(C)C)NC(=O)N(Cc1ccccc1)C[C@@H](O)[C@@H](Cc1ccccc1)NC(=O)[C@@H](CC(C)C)NC(=O)OC(C)(C)C)C(C)C | 0.9 µM | 2 µM |  | 
19 | COC(=O)[C@H](NC(=O)[C@@H](CC(C)C)NC(=O)N(Cc1ccccc1)C[C@@H](O)[C@@H](Cc1ccccc1)NC(=O)[C@H](NC(=O)OC(C)(C)C)C(C)C)C(C)C | 3 µM | 7 µM |  | 
20 | COC(=O)[C@@H](Cc1ccccc1)NC(=O)[C@@H](CC(C)C)NC(=O)N(Cc1ccccc1)C[C@@H](O)[C@@H](Cc1ccccc1)NC(=O)OC(C)(C)C | 0.8 µM | 3 µM |  | 
21 | COC(=O)[C@H](NC(=O)[C@@H](CC(C)C)NC(=O)N(CC(C)C)C[C@@H](O)[C@@H](Cc1ccccc1)NC(=O)OC(C)(C)C)C(C)C | 2 µM | 5 µM |  | 
22 | COC(=O)[C@H](NC(=O)[C@@H](CC(C)C)NC(=O)N(Cc1ccccc1)C[C@@H](O)[C@@H](Cc1ccccc1)NC(=O)[C@@H](Cc1ccccc1)NC(=O)OC(C)(C)C)C(C)C | 2 µM | 8 µM |  | 
23 | COC(=O)[C@H](NC(=O)[C@@H](CC(C)C)NC(=O)N(C)C[C@@H](O)[C@@H](Cc1ccccc1)NC(=O)OC(C)(C)C)C(C)C | 7 µM | 12 µM |  | 
24 | COC(=O)[C@@H](NC(=O)[C@@H](CC(C)C)NC(=O)N(Cc1ccccc1)C[C@@H](O)[C@@H](Cc1ccccc1)NC(=O)OC(C)(C)C)C(C)C | 0.8 µM | 8 µM |  | 
25 | CC(C)C[C@H](NC(=O)N(Cc1ccccc1)C[C@@H](O)[C@H](Cc1ccccc1)NC(=O)OC(C)(C)C)C(=O)N[C@H](C(=O)OC(C)(C)C)C(C)C |  |  | 0.3 µM | 6 µM
26 | COC(=O)[C@H](NC(=O)[C@@H](CC(C)C)NC(=O)N(Cc1ccccc1)C[C@@H](O)[C@H](Cc1ccccc1)NC(=O)OC(C)(C)C)C(C)C | 0.03 µM | 0.6 µM |  | 
27 | CC(C)C[C@@H](NC(=O)N(Cc1ccccc1)C[C@@H](O)[C@@H](Cc1ccccc1)NC(=O)OC(C)(C)C)C(=O)N[C@@H](C(=O)OC(C)(C)C)C(C)C |  |  | 3 µM | 6.2 µM
28 | CC(C)C[C@H](NC(=O)N(Cc1ccccc1)C[C@@H](O)[C@H](Cc1ccccc1)NC(=O)OC(C)(C)C)C(=O)N[C@H](CC(C)C)C(=O)OC(C)(C)C |  |  | 0.4 µM | 5 µM
29 | COC(=O)[C@H](NC(=O)[C@@H](CC(C)C)NC(=O)N(C[C@@H](O)[C@@H](Cc1ccccc1)NC(=O)OC(C)(C)C)C(C)C)C(C)C | 4 µM | 8 µM |  | 
